Results on 16 molecules are retold here after ChEMBL document CHEMBL3259598, “Lignan dicarboxylates and terpenoids from the flower buds of Cananga odorata and their inhibitory effects on melanogenesis” (J Nat Prod, 2014).

Series [1] in a line: Inhibition of melanogenesis in mouse B16-4A5 cells at 1 uM after 72 hrs by spectrophotometry relative to control. It counts as functional. The note with it: B16-4A5, 72 h. The procedure, abridged: (§1)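 Murine B16 melanoma 4A5 cells seeded at 2.0 × 10^4 cells/well in 24-well plates and cultured 24 h, then given test compound (DMSO, final 0.1%) plus 1 mM theophylline for 72 h. Cells trypsinized, washed and lysed in 1 M NaOH at 80 °C for 30 min; lysate absorbance read at 405 nm. Inhibition is corrected for cell viability, mean ± SEM (n = 4); IC50 determined graphically.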

Series [2] in a line: Inhibition of melanogenesis in mouse B16-4A5 cells at 3 uM after 72 hrs by spectrophotometry relative to control. It counts as functional. The settings on record: B16-4A5, 72 h. A digest of the protocol: as §1
Series [3] is described as follows: Inhibition of melanogenesis in mouse B16-4A5 cells at 10 uM after 72 hrs by spectrophotometry relative to control. It counts as functional. The settings on record: B16-4A5, 72 h. A digest of the protocol: as §1
The nature of series [4]: Inhibition of melanogenesis in mouse B16-4A5 cells at 30 uM after 72 hrs by spectrophotometry relative to control. The class given is functional. The settings on record: B16-4A5, 72 h. The procedure, abridged: as §1
The nature of series [5]: Inhibition of melanogenesis in mouse B16-4A5 cells at 100 uM after 72 hrs by spectrophotometry relative to control. It counts as functional. The note with it: B16-4A5, 72 h. A digest of the protocol: as §1
Series [6] is described as follows: Inhibition of melanogenesis in mouse B16-4A5 cells after 72 hrs by spectrophotometry relative to control. It counts as functional, cell-based. The procedure, abridged:
as §1

A short description of series [7]: Cytotoxicity against mouse B16-4A5 cells assessed as viable cells at 30 uM after 72 hrs by WST-8 assay. It counts as cell-based. The settings on record: read-out: Activity. A digest of the protocol: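 B16 melanoma 4A5 cells (DMEM, 4.5 g/L glucose, 10% FBS, 37 °C, 5% CO2) seeded at 5.0 × 10^4 cells/well in 96-well plates, grown 24 h, then exposed to test compound (DMSO, final 0.1%) for 70 h. After a PBS wash, cells were given DMEM plus WST-8 for 2 h more. Formazan read at 450 nm (reference 655 nm).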
(In general: Formazan colour is commonly taken as a measure of viable cells.)

SMILES strings stand for the structures.

What is called inhibition is the relative decrease from the control value, in per cent. One may read the IC50 as the concentration needed to halve the response being measured. For the molecule `O=C[C@]1(/C=C\O[C@@H]2O[C@H](CO)[C@@H](O)[C@H](O)[C@H]2O)CC[C@H](COC(=O)C(=C/c2ccc(O)cc2)/C(=C\c2ccc(O)c(O)c2)C(=O)OC[C@H]2CC[C@](C=O)(/C=C\O[C@@H]3O[C@H](CO)[C@@H](O)[C@H](O)[C@H]3O)[C@@H](O)C2)C[C@@H]1O`, the inhibition at 1 µM in series [1] came to 28.6%. Besides, in series [2], the inhibition at 3 µM came to 30.2%. The inhibition at 10 µM in series [3] was determined as 31.8%. For the same molecule, the inhibition at 30 µM in series [4] worked out at 34.8%. Also, the inhibition at 100 µM in series [5] is 16.7%. The IC50 in series [6] was over 100 µM. Further, the viability at 72 h, 30 µM in series [7] was over 95.2%.
For `O=C[C@]1(/C=C\O[C@@H]2O[C@H](CO)[C@@H](O)[C@H](O)[C@H]2O)CC[C@H](COC(=O)C2=Cc3cc(O)c(O)cc3[C@@H](c3ccc(O)cc3)[C@@H]2C(=O)OC[C@H]2CC[C@](C=O)(/C=C\O[C@@H]3O[C@H](CO)[C@@H](O)[C@H](O)[C@H]3O)[C@@H](O)C2)C[C@@H]1O`, the inhibition at 1 µM in series [1] amounted to 9.2%. The inhibition at 3 µM in series [2] is 8.7%. Also, in series [3], the inhibition at 10 µM is 3.6%. In series [4], the inhibition at 30 µM was 2.9%. Besides, the inhibition at 100 µM in series [5] came out at 8.7%. The molecule also came in with an IC50 in series [6] of over 100 µM. In series [7], the viability at 72 h, 30 µM was over 80.3%.
On to `O=C[C@]1(/C=C\O[C@@H]2O[C@H](CO)[C@@H](O)[C@H](O)[C@H]2O)CC[C@H](COC(=O)C2=Cc3ccc(O)c(O)c3[C@@H](c3ccc(O)cc3)[C@@H]2C(=O)OC[C@H]2CC[C@](C=O)(/C=C\O[C@@H]3O[C@H](CO)[C@@H](O)[C@H](O)[C@H]3O)[C@@H](O)C2)C[C@@H]1O`, for which the inhibition at 1 µM in series [1] was 12.8%. Moreover, the inhibition at 3 µM in series [2] stood at 14.9%. In addition, the inhibition at 10 µM in series [3] amounted to 9.4%. Moreover, the inhibition at 30 µM in series [4] amounted to 8.4%. The inhibition at 100 µM in series [5] is -27.9%. The IC50 in series [6] is over 100 µM. In series [7], the viability at 72 h, 30 µM was over 80.3%.
In the case of `O=C[C@]1(/C=C\O[C@@H]2O[C@H](CO)[C@@H](O)[C@H](O)[C@H]2O)CC[C@H](COC(=O)/C=C/c2ccc(O)c(O)c2)C[C@@H]1O`, the inhibition at 1 µM in series [1] is -3.8%. In series [2], the inhibition at 3 µM was -8.5%. The inhibition at 10 µM in series [3] amounted to 9.3%. Besides, the inhibition at 30 µM in series [4] amounted to 11.4%. Besides, the inhibition at 100 µM in series [5] was determined as 12.2%. Besides, the half-inhibitory concentration (IC50) in series [6] was over 100 µM. In addition, in series [7], the viability at 72 h, 30 µM is over 95.2%.
For `CO[C@@H]1C[C@]2(CC[C@H](COC(=O)/C=C/c3ccc(O)c(O)c3)C[C@@H]2O)[C@@H](OC)O1`, in series [1], the inhibition at 1 µM came to 34.7%. Further, the inhibition at 3 µM in series [2] was 42.8%. For the same molecule, the inhibition at 10 µM in series [3] is 65.2%. In addition, the inhibition at 30 µM in series [4] worked out at 62.8%. Also, the inhibition at 100 µM in series [5] was found to be 66.8%. Besides, in series [6], the half-maximal inhibitory concentration (IC50) turned out to be 3.6 µM. Besides, the viability at 72 h, 30 µM in series [7] was over 95.2%.
For `CO[C@H]1C[C@]2(CC[C@H](COC(=O)/C=C/c3ccc(O)c(O)c3)C[C@@H]2O)[C@H](OC)O1`, the inhibition at 1 µM in series [1] was 13.5%. In series [2], the inhibition at 3 µM amounted to 16.9%. In addition, the inhibition at 10 µM in series [3] was 36.4%. Also, the inhibition at 30 µM in series [4] is 60%. For the same molecule, in series [5], the inhibition at 100 µM was 81.2%. In series [6], this molecule had an IC50 of 19.3 µM. Besides, in series [7], the viability at 72 h, 30 µM is over 80.3%.
In the case of `CC(C)[C@@H]1CC[C@@](C)(O)[C@H]2CCC(C=O)=C[C@@H]12`, the inhibition at 1 µM in series [1] was 19.2%. Also, the inhibition at 3 µM in series [2] came out at 29.9%. Further, the inhibition at 10 µM in series [3] was 35.8%. Also, the inhibition at 30 µM in series [4] was 50.8%. The inhibition at 100 µM in series [5] stood at 66.3%. Moreover, in series [6], half-maximal inhibition (IC50) was put at 26.2 µM. In addition, in series [7], the viability at 72 h, 30 µM was over 80.3%.
On to `CC(C)[C@H]1CC[C@]2(C)[C@@H](O)CCC(C=O)=C[C@@H]12`, for which the inhibition at 1 µM in series [1] was -4.4%. The inhibition at 3 µM in series [2] amounted to 9.2%. Moreover, the inhibition at 10 µM in series [3] turned out to be 14.7%. The inhibition at 30 µM in series [4] was determined as 37.7%. Also, the inhibition at 100 µM in series [5] turned out to be 58.8%. This molecule also displayed an IC50 in series [6] of 57.5 µM. Besides, the viability at 72 h, 30 µM in series [7] was over 80.3%.
For the molecule `CC(C)[C@H]1CC[C@]2(C)C(=O)CCC(C=O)=C[C@@H]12`, in series [1], the inhibition at 1 µM was found to be 45.5%. Further, in series [2], the inhibition at 3 µM was found to be 50.3%. The inhibition at 10 µM in series [3] came out at 57.6%. Also, the inhibition at 30 µM in series [4] was determined as 68.5%. The inhibition at 100 µM in series [5] was 80.6%. In series [6], the IC50 came to 2.5 µM. The viability at 72 h, 30 µM in series [7] was over 95.2%.
`C=C1/C=C/[C@H](C(C)C)CCC(=C)[C@H](O)CC1`: the inhibition at 1 µM in series [1] was determined as 28.9%. For the same molecule, in series [2], the inhibition at 3 µM was determined as 30.5%. The inhibition at 10 µM in series [3] turned out to be 40.6%. In addition, the inhibition at 30 µM in series [4] was 61.2%. Moreover, the inhibition at 100 µM in series [5] was found to be 62.2%. The molecule further displayed a half-inhibitory concentration (IC50) in series [6] of 17.3 µM. In series [7], the viability at 72 h, 30 µM was over 95.2%.
For the molecule `O=C[C@]1(CCO[C@@H]2O[C@H](CO)[C@@H](O)[C@H](O)[C@H]2O)CC[C@H](COC(=O)C(=C/c2ccc(O)cc2)/C(=C\c2ccc(O)c(O)c2)C(=O)OC[C@H]2CC[C@](C=O)(CCO[C@@H]3O[C@H](CO)[C@@H](O)[C@H](O)[C@H]3O)[C@@H](O)C2)C[C@@H]1O`, the inhibition at 1 µM in series [1] turned out to be 8.1%. Also, in series [2], the inhibition at 3 µM amounted to 18%. Further, the inhibition at 10 µM in series [3] is 18.4%. Moreover, the inhibition at 30 µM in series [4] was 24.2%. For the same molecule, the inhibition at 100 µM in series [5] was found to be 29.8%. In addition, the viability at 72 h, 30 µM in series [7] is over 95.2%.
On to `O=C(OC[C@H]1CC[C@](CO)(CCO[C@@H]2O[C@H](CO)[C@@H](O)[C@H](O)[C@H]2O)[C@@H](O)C1)C(=C/c1ccc(O)cc1)/C(=C\c1ccc(O)c(O)c1)C(=O)OC[C@H]1CC[C@](CO)(CCO[C@@H]2O[C@H](CO)[C@@H](O)[C@H](O)[C@H]2O)[C@@H](O)C1`, for which, in series [1], the inhibition at 1 µM came out at 22.3%. Besides, in series [2], the inhibition at 3 µM worked out at 27.2%. Further, the inhibition at 10 µM in series [3] turned out to be 27.3%. Moreover, in series [4], the inhibition at 30 µM is 32.3%. In addition, the inhibition at 100 µM in series [5] is 25.3%. Besides, in series [6], the IC50 is over 100 µM. Besides, the viability at 72 h, 30 µM in series [7] was over 80.3%.
Consider `COC(=O)C(=C/c1ccc(OC)cc1)/C(=C\c1ccc(OC)c(OC)c1)C(=O)OC`, for which the inhibition at 1 µM in series [1] came to 49%. For the same molecule, the inhibition at 3 µM in series [2] came out at 48.4%. In series [3], the inhibition at 10 µM amounted to 43.6%. In series [4], the inhibition at 30 µM was determined as 35.9%. In addition, the inhibition at 100 µM in series [5] is 11.5%. Besides, in series [7], the viability at 72 h, 30 µM is over 74.5%.
Take `OC[C@H]1CC[C@](CO)(CCO[C@@H]2O[C@H](CO)[C@@H](O)[C@H](O)[C@H]2O)[C@@H](O)C1`: the inhibition at 1 µM in series [1] is 16.1%. Besides, in series [2], the inhibition at 3 µM was 17.9%. For the same molecule, the inhibition at 10 µM in series [3] amounted to 15.3%. In addition, the inhibition at 30 µM in series [4] was -2.5%. In series [5], the inhibition at 100 µM is -9.4%. In addition, the viability at 72 h, 30 µM in series [7] is over 80.3%.
Regarding `C=C1CC[C@@H](O)[C@]2(C)CC[C@@H](C(C)C)[C@H](O)[C@@H]12`, the inhibition at 1 µM in series [1] came out at 42.3%. Further, the inhibition at 3 µM in series [2] is 39.7%. For the same molecule, in series [3], the inhibition at 10 µM came out at 53.8%. The inhibition at 30 µM in series [4] stood at 54.7%. The inhibition at 100 µM in series [5] was found to be 59.2%. In series [6], this molecule displayed an IC50 of 8.4 µM. For the same molecule, the viability at 72 h, 30 µM in series [7] was over 74.5%.
Take `CC(C)[C@@H]1CC[C@@](C)(O)[C@@H]2CCC(C=O)=C[C@H]21`: the inhibition at 1 µM in series [1] is 25%. For the same molecule, in series [2], the inhibition at 3 µM came out at 45.5%. Also, in series [3], the inhibition at 10 µM turned out to be 64%. In addition, the inhibition at 30 µM in series [4] is 65.9%. In addition, the inhibition at 100 µM in series [5] came to 48.8%. Besides, the IC50 in series [6] worked out at 5.1 µM. Besides, in series [7], the viability at 72 h, 30 µM is over 80.3%.
